Measurements: ChEMBL document CHEMBL1128595, “Synthesis and biological activity of 7-alkylidenecephems” (J Med Chem, 1995)

Assays:
Beta-lactamase TEM [1] = target: T1, Beta-lactamase TEM (Escherichia coli, UniProt P62593); test: (§1) The concentration of compound to inhibit beta-lactamase was measured on Escherichia coli WC3310; type: functional
Outline: (§2)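 TEM-2 β-lactamase partially purified from E. coli W3310 (freeze-thaw lysis, DNase, Sephadex G-75 gel filtration). Enzyme preincubated with varied inhibitor in 50 mM phosphate buffer pH 7.2 at 25 °C for 10 min.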

Beta-lactamase [2] = target: T2, Beta-lactamase (Enterobacter cloacae, UniProt P05364); test: The concentration of compound to inhibit beta-lactamase was measured on Enterobacter cloacae SC 12368; type: functional
Beta-lactamase [3] = target: T2, Beta-lactamase; test: The concentration of compound to inhibit beta-lactamase was measured on Enterobacter cloacae P99; type: functional
Beta-lactamase [4] = target: T2, Beta-lactamase; test: The concentration of compound to inhibit Beta-lactamase was measured on Enterobacter cloacae P99; type: functional
Beta-lactamase [5] = target: T2, Beta-lactamase; test: The concentration of compound to inhibit Beta-lactamase was measured on Enterobacter cloacae SC 12368; type: functional
Beta-lactamase TEM [6] = target: T1, Beta-lactamase TEM; test: (§3) The concentration of compound to inhibit Beta-lactamase was measured on Escherichia coli WC3310; type: functional
Outline: as §2, with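 “min. Aliquot then diluted into nitrocefin (the more concentrated standard solution), and hydrolysis rate read at 482 nm.” for “min.”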

Beta-lactamase TEM [7] = target: T1, Beta-lactamase TEM; test: as §1; type: functional; remark: listed apart in the source
Outline: as §2, with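 “min. Aliquot then diluted into nitrocefin (the more concentrated standard solution), and hydrolysis rate read at 482 nm.” for “min.”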

[8] = The pseudo second order rate constant of inhibition (k3'') was measured by using Kitz and Wilson method; type: ADME
Outline: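 Kitz–Wilson analysis with E. cloacae P99 β-lactamase in 50 mM phosphate pH 7.2 at 25 °C. Enzyme incubated with five inhibitor concentrations (assay 2.8 × 10⁻⁸ to 1.4 × 10⁻⁷ M; enzyme 2.56 nM final). Aliquots taken at 30 s intervals over 5 min, diluted into nitrocefin (0.19 mM), absorbance at 482 nm read for 10 s. Reciprocal rate constants plotted against reciprocal inhibitor concentration.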

Beta-lactamase TEM [9] = target: T1, Beta-lactamase TEM; test: as §3; type: functional; outline: as §2; remark: listed apart in the source

T2 sequence (P05364 whole entry): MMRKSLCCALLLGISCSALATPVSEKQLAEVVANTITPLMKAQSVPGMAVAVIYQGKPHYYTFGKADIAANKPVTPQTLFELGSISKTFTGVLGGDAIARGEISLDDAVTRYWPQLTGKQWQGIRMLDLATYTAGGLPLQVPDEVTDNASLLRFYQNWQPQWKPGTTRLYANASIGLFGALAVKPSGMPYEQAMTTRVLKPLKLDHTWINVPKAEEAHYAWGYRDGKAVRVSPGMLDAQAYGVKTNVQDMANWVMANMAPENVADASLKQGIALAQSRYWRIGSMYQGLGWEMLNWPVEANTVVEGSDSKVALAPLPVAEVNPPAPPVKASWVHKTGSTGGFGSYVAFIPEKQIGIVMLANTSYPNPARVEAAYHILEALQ
T1 sequence (P62593 whole entry): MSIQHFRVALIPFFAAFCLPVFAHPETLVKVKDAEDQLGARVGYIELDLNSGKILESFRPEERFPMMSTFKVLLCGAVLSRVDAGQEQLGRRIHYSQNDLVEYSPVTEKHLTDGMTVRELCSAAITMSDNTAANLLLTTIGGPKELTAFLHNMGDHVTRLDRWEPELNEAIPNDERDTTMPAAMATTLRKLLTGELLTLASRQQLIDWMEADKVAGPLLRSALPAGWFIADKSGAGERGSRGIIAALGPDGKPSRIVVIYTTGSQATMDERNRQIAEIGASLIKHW

Which IC50 (Beta-lactamase TEM [1]) does the source give for `CC(=O)OCC1=C(C(=O)O)N2C(=O)/C(=C/c3ccccc3)[C@H]2S(=O)(=O)C1` here?
Its IC50 is > 20 µM.

And the IC50 (Beta-lactamase [2])?
Its IC50 is 6.8 µM.

What about the IC50 (Beta-lactamase [3]) of the same molecule?
The IC50 was 6.25 µM.

Which results are given for `CC(=O)OCC1=C(C(=O)O)N2C(=O)C(=C(Cl)Cl)[C@H]2S(=O)(=O)C1`?
IC50 (Beta-lactamase TEM [1]): 8.3 µM; IC50 (Beta-lactamase [2]): > 20 µM; IC50 (Beta-lactamase [3]): > 20 µM

Which IC50 (Beta-lactamase [4]) does the source give for `CC(=O)OCC1=C(C(=O)O)N2C(=O)/C(=C/c3ccccc3)[C@H]2SC1` here?
Its IC50 is > 20 µM.

What about the IC50 (Beta-lactamase [5]) of the same molecule?
The IC50 was > 20 µM.

What about the IC50 (Beta-lactamase TEM [6]) of the same molecule?
Its IC50 is > 20 µM.

Which IC50 (Beta-lactamase TEM [1]) does the source give for `CC(=O)OCC1=C(C(=O)O)N2C(=O)C(=C(Br)Br)[C@H]2S(=O)(=O)C1` here?
Its IC50 is > 20 µM.

What about the IC50 (Beta-lactamase [2]) of the same molecule?
The IC50 was > 20 µM.

What about the IC50 (Beta-lactamase [3]) of the same molecule?
Its IC50 is > 20 µM.

Which results are given for `CC(=O)OCC1=C(C(=O)O)N2C(=O)/C(=C/C(C)(C)C)[C@H]2SC1`?
IC50 (Beta-lactamase [2]): > 20 µM; IC50 (Beta-lactamase [3]): > 20 µM; IC50 (Beta-lactamase TEM [7]): > 20 µM

With `CC(=O)OCC1=C(C(=O)[O-])N2C(=O)/C(=C/c3ccccn3)[C@H]2S(=O)(=O)C1.[Na+]` as the molecule, how does the k3' [8] read?
Its k3' is 5.3e+06 L (M min)-1.

And the IC50 (Beta-lactamase TEM [1])?
The IC50 was 0.8 µM.

And the IC50 (Beta-lactamase [2])?
The IC50 was 0.025 µM.

And the IC50 (Beta-lactamase [3])?
Its IC50 is 0.025 µM.

With `CC(=O)OCC1=C(C(=O)O)N2C(=O)/C(=C/C(C)(C)C)[C@H]2S(=O)(=O)C1` as the molecule, how does the IC50 (Beta-lactamase [2]) read?
Its IC50 is > 20 µM.

What about the IC50 (Beta-lactamase [3]) of the same molecule?
The IC50 was > 20 µM.

What about the IC50 (Beta-lactamase TEM [7]) of the same molecule?
Its IC50 is > 20 µM.

For `CC(=O)OCC1=C(C(=O)[O-])N2C(=O)C(=C=CC(C)(C)C)[C@H]2S(=O)(=O)C1.[Na+]`, which k3' [8] is on record?
The k3' was 1.7e+06 L (M min)-1.

What about the IC50 (Beta-lactamase [4]) of the same molecule?
The IC50 was 0.13 µM.

What about the IC50 (Beta-lactamase [5]) of the same molecule?
The IC50 was 0.26 µM.

And the IC50 (Beta-lactamase TEM [6])?
The IC50 was > 20 µM.

For `CC(=O)OCC1=C(C(=O)O)N2C(=O)/C(=C/C(=O)OC(C)(C)C)[C@H]2S(=O)(=O)C1`, which IC50 (Beta-lactamase TEM [1]) is on record?
Its IC50 is 0.005 µM.

What about the IC50 (Beta-lactamase [2]) of the same molecule?
The IC50 was 5.9 µM.

And the IC50 (Beta-lactamase [3])?
Its IC50 is 7.8 µM.

With `CC(=O)OCC1=C(C(=O)O)N2C(=O)C(=C(Cl)Cl)[C@H]2SC1` as the molecule, how does the IC50 (Beta-lactamase [4]) read?
The IC50 was > 20 µM.

And the IC50 (Beta-lactamase [5])?
The IC50 was > 20 µM.

And the IC50 (Beta-lactamase TEM [6])?
The IC50 was > 20 µM.

With `CON(C)C(=O)/C=C1/C(=O)N2C(C(=O)O)=C(COC(C)=O)CS[C@H]12` as the molecule, how does the IC50 (Beta-lactamase TEM [1]) read?
The IC50 was > 20 µM.

And the IC50 (Beta-lactamase [2])?
The IC50 was > 20 µM.

What about the IC50 (Beta-lactamase [3]) of the same molecule?
The IC50 was > 20 µM.

With `C[C@]1(Cn2ccnn2)[C@H](C(=O)[O-])N2C(=O)C[C@H]2S1(=O)=O.[Na+]` [TAZOBACTAM SODIUM] as the molecule, how does the k3' [8] read?
Its k3' is 74000 L (M min)-1.

Which results are given for `CC(=O)OCC1=C(C(=O)O)N2C(=O)/C(=C/C=O)[C@H]2SC1`?
IC50 (Beta-lactamase [4]): 8.2 µM; IC50 (Beta-lactamase [5]): 16.5 µM; IC50 (Beta-lactamase TEM [6]): > 20 µM

With `CC(=O)OCC1=C(C(=O)O)N2C(=O)/C(=C/C(=O)OC(C)(C)C)[C@H]2SC1` as the molecule, how does the IC50 (Beta-lactamase [4]) read?
The IC50 was 2.5 µM.

And the IC50 (Beta-lactamase [5])?
The IC50 was > 20 µM.

And the IC50 (Beta-lactamase TEM [6])?
The IC50 was > 20 µM.

Which results are given for `CC(=O)OCC1=C(C(=O)O)N2C(=O)C(=C(Br)Br)[C@H]2SC1`?
IC50 (Beta-lactamase [4]): > 20 µM; IC50 (Beta-lactamase [5]): > 20 µM; IC50 (Beta-lactamase TEM [6]): > 20 µM

Which IC50 (Beta-lactamase [4]) does the source give for `CC(=O)OCC1=C(C(=O)O)N2C(=O)/C(=C/c3ccccn3)[C@H]2SC1` here?
The IC50 was > 20 µM.

And the IC50 (Beta-lactamase [5])?
Its IC50 is > 20 µM.

What about the IC50 (Beta-lactamase TEM [6]) of the same molecule?
The IC50 was > 2 µM.

For `O=C([O-])[C@H]1/C(=C/CO)O[C@@H]2CC(=O)N21.[Na+]` [CLAVULANIC ACID (SODIUM)], which “k3'” value [8] is on record?
The value was 799 L (M min)-1.

Which IC50 (Beta-lactamase [4]) does the source give for `CC(=O)/C=C1/C(=O)N2C(C(=O)O)=C(COC(C)=O)CS[C@H]12` here?
The IC50 was > 20 µM.

What about the IC50 (Beta-lactamase [5]) of the same molecule?
Its IC50 is > 20 µM.

What about the IC50 (Beta-lactamase TEM [6]) of the same molecule?
The IC50 was > 20 µM.

Which results are given for `CC(=O)OCC1=C(C(=O)O)N2C(=O)/C(=C\Br)[C@H]2S(=O)(=O)C1`?
IC50 (Beta-lactamase [2]): > 20 µM; IC50 (Beta-lactamase [3]): > 20 µM; IC50 (Beta-lactamase TEM [7]): > 20 µM

Which results are given for `CC(=O)OCC1=C(C(=O)O)N2C(=O)/C(=C\c3ccccc3)[C@H]2S(=O)(=O)C1`?
IC50 (Beta-lactamase TEM [1]): > 20 µM; IC50 (Beta-lactamase [2]): > 20 µM; IC50 (Beta-lactamase [3]): > 20 µM

What does the source list for `CC(=O)OCC1=C(C(=O)O)N2C(=O)/C(=C/CO)[C@H]2S(=O)(=O)C1`?
IC50 (Beta-lactamase [2]): > 20 µM; IC50 (Beta-lactamase [3]): > 20 µM; IC50 (Beta-lactamase TEM [7]): > 20 µM

With `CC(=O)OCC1=C(C(=O)O)N2C(=O)/C(=C\Br)[C@H]2SC1` as the molecule, how does the IC50 (Beta-lactamase [4]) read?
Its IC50 is > 20 µM.

What about the IC50 (Beta-lactamase [5]) of the same molecule?
Its IC50 is > 20 µM.

And the IC50 (Beta-lactamase TEM [9])?
The IC50 was > 20 µM.
